Measured values from ChEMBL document CHEMBL1129572, “Synthesis and pharmacological properties of novel 8-substituted imidazobenzodiazepines: high-affinity, selective probes for alpha 5-containing GABAA receptors” (J Med Chem, 1996).

How the values were obtained:
[1] = molecular target: GABA A receptor alpha-6/beta-2/gamma-2 (Homo sapiens, UniProt P18507+P47870+Q16445); test: Binding affinity for human GABA-A receptor alpha-6-beta-2-gamma-2 expressed in L(tk-) cell membranes
[2] = molecular target: T1, GABA A receptor alpha-3/beta-2/gamma-2 (Homo sapiens, UniProt P18507+P34903+P47870); test: Binding affinity for human GABA-A receptor alpha-3-beta-2-gamma-2 expressed in L(tk-) cell membranes
T1 sequence (P47870 whole entry): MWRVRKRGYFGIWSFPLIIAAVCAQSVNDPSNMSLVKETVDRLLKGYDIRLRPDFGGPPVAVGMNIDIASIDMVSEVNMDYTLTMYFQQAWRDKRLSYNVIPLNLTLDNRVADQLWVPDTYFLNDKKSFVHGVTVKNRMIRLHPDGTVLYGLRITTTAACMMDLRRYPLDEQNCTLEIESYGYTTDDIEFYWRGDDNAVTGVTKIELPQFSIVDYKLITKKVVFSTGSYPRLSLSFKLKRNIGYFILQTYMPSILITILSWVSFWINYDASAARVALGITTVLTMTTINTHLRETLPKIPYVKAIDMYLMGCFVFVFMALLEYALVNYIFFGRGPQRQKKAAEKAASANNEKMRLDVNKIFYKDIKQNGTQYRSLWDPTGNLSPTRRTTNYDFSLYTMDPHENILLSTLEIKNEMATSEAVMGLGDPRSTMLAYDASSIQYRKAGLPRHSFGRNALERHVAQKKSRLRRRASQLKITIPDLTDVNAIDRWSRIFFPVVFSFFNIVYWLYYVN
T1 sequence (P18507 whole entry): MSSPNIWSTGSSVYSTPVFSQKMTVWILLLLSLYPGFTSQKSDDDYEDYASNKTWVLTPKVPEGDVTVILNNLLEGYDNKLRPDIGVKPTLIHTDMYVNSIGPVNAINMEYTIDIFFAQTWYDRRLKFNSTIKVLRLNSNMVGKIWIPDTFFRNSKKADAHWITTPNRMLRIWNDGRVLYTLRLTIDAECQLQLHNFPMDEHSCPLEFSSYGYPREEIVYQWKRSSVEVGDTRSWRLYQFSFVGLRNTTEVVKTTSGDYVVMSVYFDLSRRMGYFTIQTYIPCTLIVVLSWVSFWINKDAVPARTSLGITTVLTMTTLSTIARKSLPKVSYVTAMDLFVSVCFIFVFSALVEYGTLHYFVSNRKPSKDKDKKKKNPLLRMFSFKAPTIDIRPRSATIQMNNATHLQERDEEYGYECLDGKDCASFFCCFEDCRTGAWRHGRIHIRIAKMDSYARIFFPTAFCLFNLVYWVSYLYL
T1 sequence (P34903 whole entry): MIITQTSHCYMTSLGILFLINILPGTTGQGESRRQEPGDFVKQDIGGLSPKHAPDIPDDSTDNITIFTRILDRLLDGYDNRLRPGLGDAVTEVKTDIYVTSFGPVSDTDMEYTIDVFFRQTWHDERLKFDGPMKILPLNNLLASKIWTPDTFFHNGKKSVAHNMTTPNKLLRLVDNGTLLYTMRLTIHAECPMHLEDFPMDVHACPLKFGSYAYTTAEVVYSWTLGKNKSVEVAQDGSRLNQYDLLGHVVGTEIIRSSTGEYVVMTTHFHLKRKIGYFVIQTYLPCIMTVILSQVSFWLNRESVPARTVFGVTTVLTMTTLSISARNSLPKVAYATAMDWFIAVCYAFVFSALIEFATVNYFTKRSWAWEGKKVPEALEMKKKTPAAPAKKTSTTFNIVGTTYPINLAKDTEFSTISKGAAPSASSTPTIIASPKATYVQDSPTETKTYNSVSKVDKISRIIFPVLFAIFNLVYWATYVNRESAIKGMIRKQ

[3] = molecular target: T2, GABA-A receptor; alpha-1/beta-2/gamma-2 (Homo sapiens, UniProt P14867+P18507+P47870); test: Binding affinity for human GABA-A receptor alpha-1-beta-2-gamma-2 expressed in L(tk-) cell membranes
T2 sequence (P14867 whole entry): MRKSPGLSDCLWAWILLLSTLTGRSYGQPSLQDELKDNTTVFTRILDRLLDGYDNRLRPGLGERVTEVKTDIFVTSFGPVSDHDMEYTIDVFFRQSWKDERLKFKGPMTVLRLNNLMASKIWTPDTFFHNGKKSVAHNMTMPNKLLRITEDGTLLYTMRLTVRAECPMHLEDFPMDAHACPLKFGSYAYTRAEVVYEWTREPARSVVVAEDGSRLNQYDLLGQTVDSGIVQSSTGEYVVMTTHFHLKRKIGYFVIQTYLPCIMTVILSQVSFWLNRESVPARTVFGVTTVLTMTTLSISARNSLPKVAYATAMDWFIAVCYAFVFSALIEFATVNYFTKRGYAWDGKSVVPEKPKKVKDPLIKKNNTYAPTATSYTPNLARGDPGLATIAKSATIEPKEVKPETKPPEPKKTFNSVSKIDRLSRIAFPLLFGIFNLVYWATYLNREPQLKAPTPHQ
T2 sequence (P47870 whole entry): T1 sequence (P47870 whole entry)
T2 sequence (P18507 whole entry): T1 sequence (P18507 whole entry)

Homo sapiens = species: Homo sapiens; test: Relative binding affinity for GABA-A receptor alpha-5 over alpha1 subunits
[4] = Binding affinity for human GABA-A receptor alpha-5--beta-2-gamma-2 expressed in L(tk-) cell membranes
Procedure, shortened: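 Competition binding on membranes of Ltk cells expressing human αxβ2γ2 receptors. Radioligand was [3H]Ro 15-1788, or [3H]Ro 15-4513 for α6β2γ2. Ki is the mean of two determinations differing by less than 10%.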

[5] = molecular target: T3, GABA A receptor alpha-2/beta-2/gamma-2 (Homo sapiens, UniProt P18507+P47869+P47870); test: Binding affinity for human GABA-A receptor alpha-2-beta-2-gamma-2 expressed in L(tk-) cell membranes
T3 sequence (P47870 whole entry): T1 sequence (P47870 whole entry)
T3 sequence (P18507 whole entry): T1 sequence (P18507 whole entry)
T3 sequence (P47869 whole entry): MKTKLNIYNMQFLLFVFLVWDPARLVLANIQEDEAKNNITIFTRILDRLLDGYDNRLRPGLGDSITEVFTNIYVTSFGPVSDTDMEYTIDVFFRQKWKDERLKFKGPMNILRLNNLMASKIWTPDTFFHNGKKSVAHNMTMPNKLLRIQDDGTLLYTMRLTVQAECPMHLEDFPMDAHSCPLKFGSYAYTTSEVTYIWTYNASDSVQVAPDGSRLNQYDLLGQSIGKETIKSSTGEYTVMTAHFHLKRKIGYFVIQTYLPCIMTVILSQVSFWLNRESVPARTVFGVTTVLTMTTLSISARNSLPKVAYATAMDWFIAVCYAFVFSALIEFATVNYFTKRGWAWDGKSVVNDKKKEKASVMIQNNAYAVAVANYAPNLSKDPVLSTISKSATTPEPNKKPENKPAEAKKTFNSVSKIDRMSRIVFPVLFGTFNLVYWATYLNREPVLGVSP

Mus musculus [6] = species: Mus musculus; test: Dose required for 50% seizure of maximum number of animals; type: functional
Procedure, shortened: (§1)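 Adult male NIH/Swiss mice (~30 g) got a single ip injection of graded doses (up to 40 or 80 mg/kg) or vehicle, suspended in 10% diluted Emulphor:90% saline with warming and sonication. They were observed 10 min; tonic/clonic convulsions with loss of righting reflex were scored. CD50 is the dose seizing half the maximal number convulsing, by nonlinear regression.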

[7] = molecular target: T4, Gamma-aminobutyric acid receptor subunit alpha-5 (Rattus norvegicus, UniProt P19969); test: Inhibition of [3H]flunitrazepam binding to high affinity GABA-A receptor of rat hippocampal membranes; type: cell membranes, Membrane
Procedure, shortened: (§2)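 Male Sprague–Dawley rat hippocampal or cerebellar membranes, washed in 50 mM Tris-citrate pH 7.4. They were incubated with ~1 nM [3H]flunitrazepam (final) plus NaCl, 120 min at 0–4 °C, then filtered. Nonspecific binding was set with 10 µM Ro 15-1788. IC50 used 8–12 concentrations; hippocampal data were fitted two-site (F test). Four experiments, mean ± SEM.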

[8] = molecular target: GABA-A receptor; anion channel; test: (§3) Inhibition of [3H]flunitrazepam binding to low affinity GABA-A receptor of rat hippocampal membranes; type: cell membranes, Membrane; procedure, shortened: as §2
[9] = molecular target: T4, Gamma-aminobutyric acid receptor subunit alpha-5; test: Inhibition of [3H]flunitrazepam binding to alpha5 GABA-A receptor of rat hippocampal membranes; type: cell membranes, Membrane; procedure, shortened: as §2
[10] = molecular target: GABA-A receptor; anion channel; test: as §3; type: cell membranes, Membrane; procedure, shortened: as §2; remark: listed apart in the source
Mus musculus [11] = species: Mus musculus; test: Convulsant activity was evaluated in mice; type: functional; procedure, shortened: as §1
[12] = molecular target: GABA-A receptor; anion channel; test: Inhibition of [3H]flunitrazepam binding to GABA-A receptor of rat cerebral membranes; type: cell membranes, Membrane; procedure, shortened: as §2
[13] = molecular target: T4, Gamma-aminobutyric acid receptor subunit alpha-5; test: Inhibition of [3H]flunitrazepam binding to alpha-5 GABA-A receptor of rat hippocampal membranes; type: cell membranes, Membrane; procedure, shortened: as §2
Mus musculus [14] = species: Mus musculus; test: Proconvulsant potency at which 50% of the animals (mice) convulsed 15 min after receiving PTZ.; type: functional; details: read-out: PD50
Procedure, shortened: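 Mice got a single ip dose of the ligand or vehicle, then PTZ (40 mg/kg ip) 15 min later, and were observed 10 min. N = 5–10 per group. PD50 is the dose at which 50% of animals convulsed, by nonlinear regression.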

Mus musculus [15] = species: Mus musculus; test: Anticonvulsant activity against convulsions induced by DMCM; type: functional
Procedure, shortened: (§4)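 Male NIH/Swiss mice (~30 g) given graded ip doses of zolpidem, flumazenil or vehicle in 10% diluted Emulphor:90% saline. 10 min later they were challenged ip with DMCM (7.5 mg/kg) or the convulsant test ligand (20 mg/kg). Convulsions were observed; N = 5–10 per dose. ED50 came from nonlinear regression.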

Mus musculus [16] = species: Mus musculus; test: Anticonvulsant activity against convulsions induced by Compound 9; type: functional; procedure, shortened: as §4
Mus musculus [17] = species: Mus musculus; test: Convulsant activity was evaluated; type: functional; procedure, shortened: as §1

GABA A receptor alpha-6/beta-2/gamma-2, sequence (Q16445 whole entry, one chain of several): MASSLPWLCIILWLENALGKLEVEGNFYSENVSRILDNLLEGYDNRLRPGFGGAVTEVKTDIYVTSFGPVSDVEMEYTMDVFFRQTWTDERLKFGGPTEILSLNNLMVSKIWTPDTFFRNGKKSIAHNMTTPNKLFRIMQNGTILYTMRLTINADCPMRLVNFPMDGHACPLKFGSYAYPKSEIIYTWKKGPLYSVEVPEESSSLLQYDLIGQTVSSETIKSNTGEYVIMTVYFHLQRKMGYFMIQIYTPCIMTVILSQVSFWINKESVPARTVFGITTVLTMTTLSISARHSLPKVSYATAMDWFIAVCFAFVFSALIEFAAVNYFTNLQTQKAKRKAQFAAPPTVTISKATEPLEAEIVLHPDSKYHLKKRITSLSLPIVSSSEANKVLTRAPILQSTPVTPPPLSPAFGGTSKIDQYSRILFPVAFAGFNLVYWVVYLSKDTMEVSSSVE
T4 sequence (P19969 whole entry): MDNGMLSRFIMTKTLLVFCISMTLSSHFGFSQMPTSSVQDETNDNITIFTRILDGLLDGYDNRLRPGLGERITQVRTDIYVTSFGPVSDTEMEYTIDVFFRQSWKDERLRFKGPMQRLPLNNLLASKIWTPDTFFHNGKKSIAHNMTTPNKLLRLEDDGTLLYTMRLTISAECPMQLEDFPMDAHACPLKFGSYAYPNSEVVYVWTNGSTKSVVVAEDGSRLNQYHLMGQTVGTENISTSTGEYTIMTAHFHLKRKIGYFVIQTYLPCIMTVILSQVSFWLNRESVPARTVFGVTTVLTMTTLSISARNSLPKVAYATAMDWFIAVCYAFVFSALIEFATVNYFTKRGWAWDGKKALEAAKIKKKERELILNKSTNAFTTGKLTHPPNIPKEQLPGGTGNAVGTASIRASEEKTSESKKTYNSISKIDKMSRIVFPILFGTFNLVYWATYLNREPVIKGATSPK

Structure (SMILES) | Ki [1] | Ki [2] | Ki [3] | Ratio (Homo sapiens) | Ki [4] | Ki [5] | CD50 (Mus musculus [6]) | also measured
CN1Cc2c(C(=O)OC(C)(C)C)ncn2-c2ccc(Br)cc2C1=O | 0.0094 µM | 0.0092 µM | 0.0114 µM | 24 | 0.0005 µM | 0.0107 µM |  | 
C#Cc1ccc2c(c1)C(=O)N(C)Cc1c(C(=O)OC(C)(C)C)ncn1-2 | 0.0051 µM | 0.0187 µM | 0.0269 µM | 67.3 | 0.0004 µM | 0.0263 µM | 5.9 mg/kg | IC50 [7]: 0.0006 µM; IC50 [8]: 0.0707 µM; IC50 [9]: 0.0672 µM; IC50 [10]: 0.0856 µM; Activity (Mus musculus [11]): 80%; IC50 [12]: 0.0798 µM; IC50 [13]: 0.00033 µM
CN1Cc2c(C(=O)OC(C)(C)C)ncn2-c2ccc(C#C[Si](C)(C)C)cc2C1=O | 0.0586 µM | 0.255 µM | 0.197 µM | 75.5 | 0.00261 µM | 0.143 µM | 2.3 mg/kg | ED50 (Mus musculus [14]): 40 mg/kg; Activity (Mus musculus [11]): 22%
CC#Cc1ccc2c(c1)C(=O)N(C)Cc1c(C(=O)OCC)ncn1-2 | > 0.1 µM | 0.0165 µM | 0.0101 µM | 6 | 0.0017 µM | 0.0222 µM |  | 
CCOC(=O)c1ncn2c1CN(C)C(=O)c1cc(N=[N+]=[N-])ccc1-2 [Ro-154513] |  |  |  |  | 0.00026 µM |  |  | 
CCOC(=O)c1ncn2c1CN(C)C(=O)c1cc(C#C[Si](C)(C)C)ccc1-2 | 0.114 µM | 0.198 µM |  | 24 | 0.005 µM | 0.142 µM | 70.9 mg/kg | Activity (Mus musculus [11]): 85%
CCOC(=O)c1ncn2c1CN(C)C(=O)c1cc(F)ccc1-2 [FLUMAZENIL] |  |  |  |  |  |  |  | ED50 (Mus musculus [15]): 2.3 mg/kg; ED50 (Mus musculus [16]): 3.8 mg/kg
CCOC(=O)c1ncn2c1CN(C)C(=O)c1cc(C#CC[Si](C)(C)C)ccc1-2 | > 0.3 µM | > 0.3 µM | > 0.3 µM |  | > 0.3 µM | > 0.3 µM |  | 
CCOC(=O)c1ncn2c1CN(C)C(=O)c1cc(CC)ccc1-2 | 0.176 µM | 0.0261 µM | 0.0204 µM | 13.8 | 0.0015 µM | 0.027 µM |  | 
CCc1ccc2c(c1)C(=O)N(C)Cc1c(C(=O)OC(C)(C)C)ncn1-2 | 0.0229 µM | 0.0253 µM | 0.0148 µM | 8.6 | 0.0017 µM | 0.056 µM |  | 
C#Cc1ccc2c(c1)C(=O)N(C)Cc1c(C(=O)OCC)ncn1-2 | 0.0288 µM | 0.0258 µM | 0.0284 µM | 60 | 0.0005 µM | 0.0214 µM | 24 mg/kg | Activity (Mus musculus [17]): 70%
Cc1ccc(-c2nc3ccc(C)cn3c2CC(=O)N(C)C)cc1 [ZOLPIDEM] |  |  |  |  |  |  |  | ED50 (Mus musculus [15]): 0.4 mg/kg; ED50 (Mus musculus [16]): 7 mg/kg
